Activity calls are given as the source filed them. The rule behind the calls is not given here.
Assays:
OVCAR-3 = assay: Growth inhibition of human OVCAR3 cells after 48 hrs by SRB assay; format: functional; conditions: OVCAR-3, 48 h
HCT-116 = assay: Growth inhibition of human HCT116 cells after 48 hrs by SRB assay; format: functional; conditions: HCT-116, 48 h
[1] = Potency index, ratio of AGK2 IC50 to test compound IC50 for human U373 cells; format: functional, U-373MG ATCC
[2] = biological target: Polyamine deacetylase HDAC10 (Homo sapiens) (UniProt Q969S8); assay: Inhibition of C-terminal His-tagged recombinant human HDAC10 expressed in baculovirus infected insect Sf9 cells at 0.1 to 100 uM using Fluor-de-Lys-SIRT1 as substrate after 15 mins by fluorescence assay
Hs 683 [3] = assay: Potency index, ratio of AGK2 IC50 to test compound IC50 for human Hs683 cells; format: functional
[4] = biological target: T1, NAD-dependent protein deacetylase sirtuin-1 (Homo sapiens) (UniProt Q96EB6); assay: Inhibition of SIRT1 in human Hs683 cells assessed as increase of histone H4 acetylation at 10 to 25 after 8 to 24 hrs by Western blotting method; format: cell-based
T1 sequence (whole entry): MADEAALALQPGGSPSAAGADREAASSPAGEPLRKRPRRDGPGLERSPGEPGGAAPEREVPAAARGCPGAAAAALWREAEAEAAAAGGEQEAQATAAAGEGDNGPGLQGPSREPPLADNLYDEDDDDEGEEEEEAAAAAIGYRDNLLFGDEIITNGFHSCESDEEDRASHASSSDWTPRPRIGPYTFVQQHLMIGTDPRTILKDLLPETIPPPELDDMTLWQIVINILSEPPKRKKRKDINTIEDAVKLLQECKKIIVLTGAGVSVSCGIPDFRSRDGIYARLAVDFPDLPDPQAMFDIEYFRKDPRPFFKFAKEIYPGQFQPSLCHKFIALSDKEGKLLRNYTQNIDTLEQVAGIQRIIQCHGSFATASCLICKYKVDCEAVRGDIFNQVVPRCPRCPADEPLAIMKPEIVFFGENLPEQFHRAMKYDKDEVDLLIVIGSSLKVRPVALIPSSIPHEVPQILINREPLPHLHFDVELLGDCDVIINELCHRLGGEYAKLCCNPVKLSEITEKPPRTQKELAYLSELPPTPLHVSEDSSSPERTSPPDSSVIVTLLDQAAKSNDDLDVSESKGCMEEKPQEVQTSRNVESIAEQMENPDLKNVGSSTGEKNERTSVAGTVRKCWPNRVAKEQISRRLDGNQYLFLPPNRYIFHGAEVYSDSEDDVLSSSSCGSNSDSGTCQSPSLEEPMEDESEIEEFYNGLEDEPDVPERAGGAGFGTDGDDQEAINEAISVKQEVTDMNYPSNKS

Homo sapiens = species: Homo sapiens; assay: Inhibition of HDAC isolated from human K562 cells at 0.1 to 100 uM using Fluor-de-Lys as substrate after 15 mins by fluorescence assay
[5] = biological target: Histone deacetylase 8 (Homo sapiens) (UniProt Q9BY41); assay: Inhibition of recombinant human HDAC8 expressed in Escherichia coli at 0.1 to 100 uM using Fluor-de-Lys-HDAC8 as substrate after 15 mins by fluorescence assay
SW-620 = assay: Growth inhibition of human SW620 cells after 48 hrs by SRB assay; format: functional; conditions: SW-620, 48 h
U-251 = assay: Growth inhibition of human U251 cells after 48 hrs by SRB assay; format: functional; conditions: U-251, 48 h
[6] = biological target: T2, NAD-dependent protein deacetylase sirtuin-2 (Homo sapiens) (UniProt Q8IXJ6); assay: Inhibition of SIRT2 in human U373 cells assessed as increase of alpha-tubulin acetylation at 5 uM after 8 hrs by Western blotting method relative to control; format: cell-based
T2 sequence (whole entry): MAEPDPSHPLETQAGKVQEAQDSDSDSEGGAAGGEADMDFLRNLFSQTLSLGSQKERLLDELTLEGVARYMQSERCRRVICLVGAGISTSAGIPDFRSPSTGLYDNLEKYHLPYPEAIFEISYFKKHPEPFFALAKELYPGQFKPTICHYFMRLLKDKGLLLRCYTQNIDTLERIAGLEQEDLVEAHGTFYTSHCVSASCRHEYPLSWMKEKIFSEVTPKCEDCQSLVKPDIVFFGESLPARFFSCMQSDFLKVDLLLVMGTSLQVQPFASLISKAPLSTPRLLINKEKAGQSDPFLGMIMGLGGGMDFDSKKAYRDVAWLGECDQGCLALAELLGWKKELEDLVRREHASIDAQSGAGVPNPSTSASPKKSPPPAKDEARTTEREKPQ

[7] = biological target: T1, NAD-dependent protein deacetylase sirtuin-1 (Homo sapiens); assay: Inhibition of SIRT1 in human U373 cells assessed as increase of histone H4 acetylation at 5 uM after 8 hrs by Western blotting method relative to control; format: cell-based
UO-31 = assay: Growth inhibition of human UO31 cells after 48 hrs by SRB assay; format: functional; conditions: UO-31, 48 h
U-373MG ATCC = assay: Inhibition of spheroid forming capacity of human U373 cells assessed as decrease in surface area of tumor spheroids at 5 to 10 uM treated for 24 hrs measured after 96 hrs by bright field microscopic method; format: functional, cell-based
Outline: (§1)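 Spheroids formed from 1 × 10^3 cells in 25 μL. Cells were pretreated 24 h with compound then left untreated 96 h, or untreated spheroids were cultured 96 h with compound. Surface measured from bright-field images; volume in voxels from 3D plots after image segmentation. Mean ± SD of three independent experiments.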

786-0 = assay: Growth inhibition of human 786-0 cells after 48 hrs by SRB assay; format: functional; conditions: 786-0, 48 h
ACHN = assay: Growth inhibition of human ACHN cells after 48 hrs by SRB assay; format: functional
Hs 683 [8] = assay: Inhibition of spheroid forming capacity of human Hs683 cells assessed as decrease in surface area of tumor spheroids at 5 to 10 uM treated for 24 hrs measured after 96 hrs by bright field microscopic method; format: functional, cell-based; outline: as §1
[9] = biological target: Histone deacetylase 3 (Homo sapiens) (UniProt O15379); assay: Inhibition of His-tagged recombinant human HDAC3 expressed in baculovirus infected insect cells at 0.1 to 100 uM using Fluor-de-Lys-SIRT1 as substrate after 15 mins by fluorescence assay
SW1573/2R160 = assay: Antiproliferative activity against human SW1573/2R160 cells overexpressing ABCB1 after 72 hrs by MTT assay; format: functional, cell-based
Outline: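 MTT assay: cells in RPMI 1640 with 10% heat-inactivated FCS at 37 °C and 5% CO2 were seeded 24 h before treatment. They were exposed 72 h to compound at 0.01–100 μM, with DMSO as solvent.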

[10] = biological target: T3, NAD-dependent protein deacetylase sirtuin-1 (Homo sapiens, UniProt Q96EB6); assay: Inhibition of N-terminal His-tagged recombinant human SIRT-1 expressed in Escherichia coli using Fluor-de-Lys-SIRT1 as substrate after 15 mins by fluorescence assay
T3 sequence (Q96EB6 whole entry): T1 sequence (whole entry)

NCI/ADR-RES = assay: Growth inhibition of human NCI-ADR-RES cells after 48 hrs by SRB assay; format: functional

Histone deacetylase 8 (Homo sapiens), sequence (Q9BY41 whole entry): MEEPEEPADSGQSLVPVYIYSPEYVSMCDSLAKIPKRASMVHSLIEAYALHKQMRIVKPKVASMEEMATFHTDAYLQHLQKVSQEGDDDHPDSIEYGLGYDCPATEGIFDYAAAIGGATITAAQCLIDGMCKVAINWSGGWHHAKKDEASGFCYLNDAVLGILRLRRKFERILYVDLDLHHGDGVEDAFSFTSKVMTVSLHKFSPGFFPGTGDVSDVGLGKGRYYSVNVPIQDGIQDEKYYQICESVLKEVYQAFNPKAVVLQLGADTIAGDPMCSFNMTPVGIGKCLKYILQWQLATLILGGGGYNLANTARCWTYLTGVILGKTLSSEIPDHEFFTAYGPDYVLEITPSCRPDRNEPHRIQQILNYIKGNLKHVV
Polyamine deacetylase HDAC10 (Homo sapiens), sequence (Q969S8 whole entry): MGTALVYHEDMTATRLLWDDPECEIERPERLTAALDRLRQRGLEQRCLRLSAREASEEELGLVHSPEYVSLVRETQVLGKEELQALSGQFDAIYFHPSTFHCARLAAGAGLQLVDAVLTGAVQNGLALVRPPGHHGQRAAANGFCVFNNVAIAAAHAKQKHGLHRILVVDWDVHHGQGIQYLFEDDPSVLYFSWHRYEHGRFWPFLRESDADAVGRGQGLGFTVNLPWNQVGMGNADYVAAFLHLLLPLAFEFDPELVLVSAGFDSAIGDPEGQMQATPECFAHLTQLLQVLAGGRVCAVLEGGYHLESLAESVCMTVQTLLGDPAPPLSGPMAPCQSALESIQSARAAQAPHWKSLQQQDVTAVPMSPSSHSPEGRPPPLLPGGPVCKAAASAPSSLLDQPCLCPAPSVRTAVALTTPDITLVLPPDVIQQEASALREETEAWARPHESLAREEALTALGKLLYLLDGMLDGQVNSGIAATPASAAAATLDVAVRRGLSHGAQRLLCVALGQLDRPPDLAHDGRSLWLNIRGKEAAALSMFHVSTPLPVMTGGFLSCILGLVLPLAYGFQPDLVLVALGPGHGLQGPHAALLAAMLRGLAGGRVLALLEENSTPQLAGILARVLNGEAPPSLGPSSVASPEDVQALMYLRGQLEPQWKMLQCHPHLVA
Histone deacetylase 3 (Homo sapiens), sequence (O15379 whole entry): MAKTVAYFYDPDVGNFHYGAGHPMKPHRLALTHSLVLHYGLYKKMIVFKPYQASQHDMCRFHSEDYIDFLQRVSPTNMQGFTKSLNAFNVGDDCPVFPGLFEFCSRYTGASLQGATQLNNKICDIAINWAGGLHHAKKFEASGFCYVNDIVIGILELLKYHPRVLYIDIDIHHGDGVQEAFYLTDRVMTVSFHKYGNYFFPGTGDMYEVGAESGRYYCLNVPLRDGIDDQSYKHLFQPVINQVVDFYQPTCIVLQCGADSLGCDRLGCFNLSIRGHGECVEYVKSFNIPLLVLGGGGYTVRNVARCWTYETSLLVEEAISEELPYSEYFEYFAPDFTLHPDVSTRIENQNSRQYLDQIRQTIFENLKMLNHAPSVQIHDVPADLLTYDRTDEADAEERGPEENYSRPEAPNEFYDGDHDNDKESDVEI

Q: With `CC(C)(C)OC(=O)Nc1ccc2c(c1)C(NC(=O)Nc1cccc(C#N)c1)CC(C)(C)O2` (stereo unspecified) as the molecule, how does the GI50 (OVCAR-3) read?
A: Its GI50 is 2.29 µM.

Q: And the GI50 (HCT-116)?
A: Its GI50 is 1.74 µM.

Q: What about the “Ratio IC50” value [1] of the same molecule?
A: The value was 6 - 14.

Q: What about the inhibition [2] of the same molecule?
A: Its inhibition is “inactive”.

Q: And the “Ratio IC50” value (Hs 683 [3])?
A: Its value is 6 - 14.

Q: What about the inhibition [4] of the same molecule?
A: The inhibition was “Active”.

Q: And the inhibition (Homo sapiens)?
A: Its inhibition is “inactive”.

Q: And the inhibition [5]?
A: The inhibition was “inactive”.

Q: What about the GI50 (SW-620) of the same molecule?
A: The GI50 was 3.8 µM.

Q: What about the GI50 (U-251) of the same molecule?
A: Its GI50 is 1.48 µM.

Q: What about the fold change (FC) [6] of the same molecule?
A: Its fold change (FC) is 5.9.

Q: And the fold change (FC) [7]?
A: Its fold change (FC) is 1.3.

Q: What about the GI50 (UO-31) of the same molecule?
A: Its GI50 is 4.27 µM.

Q: What about the inhibition (U-373MG ATCC) of the same molecule?
A: Its inhibition is “Active”.

Q: And the GI50 (786-0)?
A: The GI50 was 7.59 µM.

Q: What about the GI50 (ACHN) of the same molecule?
A: Its GI50 is 3.8 µM.

Q: And the inhibition (Hs 683 [8])?
A: The inhibition was “Active”.

Q: And the inhibition [9]?
A: Its inhibition is “inactive”.

Q: And the Activity (SW1573/2R160)?
A: The Activity was “Active”.

Q: And the IC50 [10]?
A: Its IC50 is 6.2 µM.

Q: And the GI50 (NCI/ADR-RES)?
A: The GI50 was 3.09 µM.
